# Test results taken from ChEMBL document CHEMBL5724801, “EUbOPEN Chemogenomics Library - Multiplex” (2024).
# Several values for one entry are separate records, joined by “and”; a condition that tells them apart may be missing. Equal values may be shown once.
# Test system: Fibroblast
# Experiment: Multiplex assay against human fibroblast
# Type: toxicity, cell-based
# Procedure, shortened: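 Values for tubulin, mitochondrial-mass and membrane-permeability phenotypes are per cents of cells with healthy nuclei. These cells were identified by CellPathfinder machine-learning gating of live cells that had been stained at seeding with Hoechst33342, BioTracker Green Microtubule Cytoskeleton Dye, MitoTracker Red and Annexin V Alexa Fluor 680 and imaged on a CQ1 microscope at 37°C and 5% CO2 after compound addition. The gating first set Hoechst high-intensity objects apart from normal cells, then split normal cells into healthy, pyknosed or fragmented nuclei, and pyknosed cells into mitotic or apoptotic.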
# [1] = 12 h, 1 µM, compound concentration 1 uM
# [2] = 12 h, 10 µM, compound concentration 10 uM
# [3] = 24 h, 1 µM, compound concentration 1 uM
# [4] = 24 h, 10 µM, compound concentration 10 uM
# [5] = 48 h, 1 µM, compound concentration 1 uM
# [6] = 48 h, 10 µM, compound concentration 10 uM
smiles,measurement,setting,value
COCCNc1cc(NC(=O)N2CCCc3cc(CN4CCOCC4=O)c(C=O)nc32)ncc1C#N,Population Fragmented Nuclei (%),[1],9.19% and 4.72%
same,Population Healthy Nuclei (%),[1],62.7% and 77.36%
same,Population Hoechst High Intensity Objects (%),[1],0%
same,Population Membrane Permeable-Phenotype (%),[1],4.31% and 4.27%
same,Population Mitochondria Different-Phenotype (%),[1],4.31% and 6.71%
same,Population Mitotic Cells (%),[1],92.31% and 76.32%
same,Population Normal (%),[1],100%
same,Population Pyknosed Nuclei (%),[1],28.11% and 17.92%
same,Population Tubulin-Different-Phenotype (%),[1],12.07% and 18.29%
same,Total Cell Count,[1],185 and 212
same,Population Apoptotic (%),[2],11.11% and 16.67%
same,Population Fragmented Nuclei (%),[2],13.02% and 4.35%
same,Population Healthy Nuclei (%),[2],54.17% and 72.83%
same,Population Hoechst High Intensity Objects (%),[2],0% and 0.54%
same,Population Membrane Permeable-Phenotype (%),[2],9.62% and 8.21%
same,Population Mitochondria Different-Phenotype (%),[2],20.19% and 13.43%
same,Population Mitotic Cells (%),[2],88.89% and 83.33%
same,Population Normal (%),[2],100% and 99.46%
same,Population Pyknosed Nuclei (%),[2],32.81% and 22.83%
same,Population Tubulin-Different-Phenotype (%),[2],43.27% and 48.51%
same,Total Cell Count,[2],192 and 185
same,Population Fragmented Nuclei (%),[3],7.46% and 3.69%
same,Population Healthy Nuclei (%),[3],72.64% and 83.41%
same,Population Hoechst High Intensity Objects (%),[3],0%
same,Population Membrane Permeable-Phenotype (%),[3],4.79% and 2.76%
same,Population Mitochondria Different-Phenotype (%),[3],2.05% and 5.52%
same,Population Mitotic Cells (%),[3],95% and 78.57%
same,Population Normal (%),[3],100%
same,Population Pyknosed Nuclei (%),[3],19.9% and 12.9%
same,Population Tubulin-Different-Phenotype (%),[3],10.27% and 12.15%
same,Total Cell Count,[3],201 and 217
same,Population Apoptotic (%),[4],26.32% and 30%
same,Population Fragmented Nuclei (%),[4],10.14% and 8.42%
same,Population Healthy Nuclei (%),[4],71.5% and 70.53%
same,Population Hoechst High Intensity Objects (%),[4],0%
same,Population Membrane Permeable-Phenotype (%),[4],12.84% and 7.46%
same,Population Mitochondria Different-Phenotype (%),[4],15.54% and 15.67%
same,Population Mitotic Cells (%),[4],73.68% and 70%
same,Population Normal (%),[4],100%
same,Population Pyknosed Nuclei (%),[4],18.36% and 21.05%
same,Population Tubulin-Different-Phenotype (%),[4],43.24% and 50.75%
same,Total Cell Count,[4],207 and 190
same,Population Apoptotic (%),[5],15.38% and 26.32%
same,Population Fragmented Nuclei (%),[5],7.73% and 4.91%
same,Population Healthy Nuclei (%),[5],86.7% and 86.61%
same,Population Hoechst High Intensity Objects (%),[5],0%
same,Population Membrane Permeable-Phenotype (%),[5],1.49% and 2.58%
same,Population Mitochondria Different-Phenotype (%),[5],7.92% and 1.03%
same,Population Mitotic Cells (%),[5],84.62% and 73.68%
same,Population Normal (%),[5],100%
same,Population Pyknosed Nuclei (%),[5],5.58% and 8.48%
same,Population Tubulin-Different-Phenotype (%),[5],5.45% and 12.89%
same,Total Cell Count,[5],233 and 224
same,Population Apoptotic (%),[6],25% and 38.46%
same,Population Fragmented Nuclei (%),[6],13.64% and 8.2%
same,Population Healthy Nuclei (%),[6],79.09% and 84.7%
same,Population Hoechst High Intensity Objects (%),[6],0%
same,Population Membrane Permeable-Phenotype (%),[6],4.02% and 7.74%
same,Population Mitotic Cells (%),[6],75% and 61.54%
same,Population Normal (%),[6],100%
same,Population Pyknosed Nuclei (%),[6],7.27% and 7.1%
same,Population Tubulin-Different-Phenotype (%),[6],24.71% and 43.87%
same,Total Cell Count,[6],220 and 183
CC(C)C[C@H](NC(=O)c1cc2ccccc2s1)C(=O)N1CCN(C(=O)[C@H](CO)NS(=O)(=O)c2ccc(Cl)cc2Cl)CC1,Population Fragmented Nuclei (%),[1],14.47% and 9.24%
same,Population Healthy Nuclei (%),[1],51.57% and 56.52%
same,Population Hoechst High Intensity Objects (%),[1],0%
same,Population Membrane Permeable-Phenotype (%),[1],7.32% and 5.77%
same,Population Mitochondria Different-Phenotype (%),[1],17.07% and 18.27%
same,Population Mitotic Cells (%),[1],88.89% and 55.56%
same,Population Normal (%),[1],100%
same,Population Pyknosed Nuclei (%),[1],33.96% and 34.24%
same,Population Tubulin-Different-Phenotype (%),[1],35.37% and 45.19%
same,Total Cell Count,[1],159 and 184
same,Population Apoptotic (%),[2],10.29% and 22.73%
same,Population Fragmented Nuclei (%),[2],17.22% and 7.1%
same,Population Healthy Nuclei (%),[2],45% and 56.83%
same,Population Hoechst High Intensity Objects (%),[2],0%
same,Population Membrane Permeable-Phenotype (%),[2],19.75% and 36.54%
same,Population Mitochondria Different-Phenotype (%),[2],58.02% and 50.96%
same,Population Mitotic Cells (%),[2],89.71% and 77.27%
same,Population Normal (%),[2],100%
same,Population Pyknosed Nuclei (%),[2],37.78% and 36.07%
same,Population Tubulin-Different-Phenotype (%),[2],81.48% and 96.15%
same,Total Cell Count,[2],180 and 183
same,Population Fragmented Nuclei (%),[3],15.79% and 9.14%
same,Population Healthy Nuclei (%),[3],54.39% and 66.29%
same,Population Hoechst High Intensity Objects (%),[3],0%
same,Population Membrane Permeable-Phenotype (%),[3],9.68% and 7.76%
same,Population Mitochondria Different-Phenotype (%),[3],10.75% and 17.24%
same,Population Mitotic Cells (%),[3],96.08% and 48.84%
same,Population Normal (%),[3],100%
same,Population Pyknosed Nuclei (%),[3],29.82% and 24.57%
same,Population Tubulin-Different-Phenotype (%),[3],45.16% and 50%
same,Total Cell Count,[3],171 and 175
same,Population Apoptotic (%),[4],22.58% and 46.67%
same,Population Fragmented Nuclei (%),[4],11.67% and 8.33%
same,Population Healthy Nuclei (%),[4],71.11% and 66.67%
same,Population Hoechst High Intensity Objects (%),[4],0%
same,Population Membrane Permeable-Phenotype (%),[4],19.53% and 8.33%
same,Population Mitochondria Different-Phenotype (%),[4],49.22% and 55.83%
same,Population Mitotic Cells (%),[4],77.42% and 53.33%
same,Population Normal (%),[4],100%
same,Population Pyknosed Nuclei (%),[4],17.22% and 25%
same,Population Tubulin-Different-Phenotype (%),[4],89.84% and 96.67%
same,Total Cell Count,[4],180
same,Population Fragmented Nuclei (%),[5],10.05% and 9.68%
same,Population Healthy Nuclei (%),[5],78.84% and 78.49%
same,Population Hoechst High Intensity Objects (%),[5],0%
same,Population Mitochondria Different-Phenotype (%),[5],12.75% and 8.22%
same,Population Mitotic Cells (%),[5],85.71% and 50%
same,Population Normal (%),[5],100%
same,Population Pyknosed Nuclei (%),[5],11.11% and 11.83%
same,Population Tubulin-Different-Phenotype (%),[5],33.56% and 65.07%
same,Total Cell Count,[5],189 and 186
same,Population Apoptotic (%),[6],38.89% and 56.52%
same,Population Fragmented Nuclei (%),[6],11.45% and 11.37%
same,Population Healthy Nuclei (%),[6],77.71% and 77.73%
same,Population Hoechst High Intensity Objects (%),[6],0%
same,Population Membrane Permeable-Phenotype (%),[6],6.2% and 8.54%
same,Population Mitochondria Different-Phenotype (%),[6],39.53% and 48.78%
same,Population Mitotic Cells (%),[6],61.11% and 43.48%
same,Population Normal (%),[6],100%
same,Population Pyknosed Nuclei (%),[6],10.84% and 10.9%
same,Population Tubulin-Different-Phenotype (%),[6],82.17% and 96.34%
same,Total Cell Count,[6],166 and 211
CCC(=O)OCC(=O)[C@@]1(OC(=O)CC)[C@@H](C)C[C@H]2[C@@H]3CCC4=CC(=O)C=C[C@]4(C)[C@@]3(Cl)[C@@H](O)C[C@@]21C [BECLOMETHASONE DIPROPIONATE],Population Apoptotic (%),[1],38% and 42%
same,Population Fragmented Nuclei (%),[1],13% and 30%
same,Population Healthy Nuclei (%),[1],73% and 40%
same,Population Hoechst High Intensity Objects (%),[1],3%
same,Population Membrane Permeable-Phenotype (%),[1],1% and 5%
same,Population Mitochondria Different-Phenotype (%),[1],2% and 10%
same,Population Mitotic Cells (%),[1],61% and 57%
same,Population Normal (%),[1],96%
same,Population Pyknosed Nuclei (%),[1],13% and 30%
same,Population Tubulin-Different-Phenotype (%),[1],47% and 63%
same,Total Cell Count,[1],135 and 155
same,Population Apoptotic (%),[2],40%
same,Population Healthy Nuclei (%),[2],69% and 42%
same,Population Hoechst High Intensity Objects (%),[2],8% and 5%
same,Population Mitochondria Different-Phenotype (%),[2],17% and 20%
same,Population Mitotic Cells (%),[2],60% and 59%
same,Population Normal (%),[2],91% and 94%
same,Population Pyknosed Nuclei (%),[2],20% and 24%
same,Population Tubulin-Different-Phenotype (%),[2],87% and 94%
same,Total Cell Count,[2],157 and 96
same,Population Apoptotic (%),[3],50% and 47%
same,Population Fragmented Nuclei (%),[3],16% and 30%
same,Population Healthy Nuclei (%),[3],65% and 45%
same,Population Hoechst High Intensity Objects (%),[3],1% and 6%
same,Population Membrane Permeable-Phenotype (%),[3],3% and 7%
same,Population Mitochondria Different-Phenotype (%),[3],2% and 7%
same,Population Mitotic Cells (%),[3],50% and 52%
same,Population Normal (%),[3],98% and 93%
same,Population Pyknosed Nuclei (%),[3],18% and 24%
same,Population Tubulin-Different-Phenotype (%),[3],34% and 60%
same,Total Cell Count,[3],134 and 150
same,Population Apoptotic (%),[4],40% and 19%
same,Population Fragmented Nuclei (%),[4],13% and 38%
same,Population Healthy Nuclei (%),[4],66% and 40%
same,Population Hoechst High Intensity Objects (%),[4],6%
same,Population Mitochondria Different-Phenotype (%),[4],30% and 12%
same,Population Mitotic Cells (%),[4],59% and 80%
same,Population Normal (%),[4],93%
same,Population Pyknosed Nuclei (%),[4],19% and 21%
same,Population Tubulin-Different-Phenotype (%),[4],86% and 79%
same,Total Cell Count,[4],148 and 104
same,Population Apoptotic (%),[5],28% and 52%
same,Population Fragmented Nuclei (%),[5],13% and 31%
same,Population Healthy Nuclei (%),[5],56% and 41%
same,Population Hoechst High Intensity Objects (%),[5],3% and 7%
same,Population Membrane Permeable-Phenotype (%),[5],1% and 5%
same,Population Mitochondria Different-Phenotype (%),[5],15% and 9%
same,Population Mitotic Cells (%),[5],71% and 47%
same,Population Normal (%),[5],96% and 92%
same,Population Pyknosed Nuclei (%),[5],30% and 27%
same,Population Tubulin-Different-Phenotype (%),[5],61% and 54%
same,Total Cell Count,[5],132 and 143
same,Population Apoptotic (%),[6],67% and 37%
same,Population Fragmented Nuclei (%),[6],21% and 33%
same,Population Healthy Nuclei (%),[6],54% and 33%
same,Population Hoechst High Intensity Objects (%),[6],6% and 3%
same,Population Membrane Permeable-Phenotype (%),[6],0% and 18%
same,Population Mitotic Cells (%),[6],32% and 62%
same,Population Normal (%),[6],93% and 96%
same,Population Pyknosed Nuclei (%),[6],24% and 33%
same,Population Tubulin-Different-Phenotype (%),[6],76% and 84%
same,Total Cell Count,[6],162 and 99
